Test results as given in ChEMBL document CHEMBL1123472, “Long-acting dihydropyridine calcium antagonists. 1. 2-Alkoxymethyl derivatives incorporating basic substituents” (J Med Chem, 1986).

Assays:
Cavia porcellus = species: Cavia porcellus; assay: Negative inotropy measured as the concentration required to depress contraction in the isolated Langendorff-perfused guinea pig heart by 25%; assay type: functional
How it was run: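 Hearts from male guinea pigs were Langendorff-perfused with Krebs-Henseleit solution at 37 °C. Force and rate of contraction were measured with a force transducer attached to the apex.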

Rattus norvegicus = species: Rattus norvegicus; assay: In vitro calcium antagonist activity was assessed against calcium induced constriction of potassium -depolarized rat aorta by 50%
Canis familiaris [1] = assay: Percent decrease in coronary vascular resistance in dogs after intravenous dosage of 1500 ug/kg compound; assay type: functional, Canis lupus familiaris
How it was run: (§1)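 Given intravenously to instrumented, anesthetized dogs. Coronary blood flow was measured by hydrogen clearance. Coronary vascular resistance was derived as arterial blood pressure divided by coronary flow.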

Canis familiaris [2] = assay: Percent decrease in coronary vascular resistance in dogs after intravenous dosage of 450 ug/kg compound; assay type: functional, Canis lupus familiaris; how it was run: as §1
[3] = In vitro calcium antagonist activity was assessed against calcium induced constriction of potassium-depolarized rat aorta; assay type: functional, tissue-based
How it was run: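 Spirally cut rat aortic strips, one end fixed and the other on a force transducer, in modified Krebs-Henseleit with 45 mM K⁺ and no calcium. CaCl2 is added to a final 2 mM Ca²⁺ and the contraction tension is recorded. After draining, refilling and 45 min, the challenge is repeated with the compound in the saline. The concentration giving 50% reduction of the response is recorded.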

Canis familiaris [4] = assay: Percent decrease in coronary vascular resistance in dogs after intravenous dosage of 150 ug/kg compound
[5] = Compound was tested for the plasma half life in dogs; assay type: functional
[6] = Compound was tested for the volume of distribution in dogs; assay type: functional, organism-based

Row | -Log IC50 [3] | SMILES | -Log IC25 (Cavia porcellus) | also measured
1 | – | COC(=O)C1=C(C)NC(C)=C(C(=O)OC)C1c1ccccc1[N+](=O)[O-] [NIFEDIPINE] | 7.5 | IC50 (Rattus norvegicus): 3.98 nM
2 | 7.9 | CCO/C(O)=C1\C(COCCN2CCN(c3ccc(F)cc3)CC2)=NC(C)=C(C(=O)OC)C1c1ccccc1Cl (stereo not given) | 7.3 | –
3 | 8 | CCO/C(O)=C1\C(COCCN(C)C)=NC(C)=C(C(=O)OC)C1c1cccc([N+](=O)[O-])c1 (stereo not given) | 7.1 | –
4 | 6.8 | CCO/C(O)=C1\C(COCCN)=NC(C)=C(C(=O)OC)C1c1ccccc1 (stereo not given) | 6.2 | –
5 | 8.6 | CCO/C(O)=C1\C(COCCCN(C)C)=NC(C)=C(C(=O)OC)C1c1ccccc1Cl (stereo not given) | 8.6 | –
6 | 8.2 | CCO/C(O)=C1\C(COCCN2CCN(C(C)C)CC2)=NC(C)=C(C(=O)OC)C1c1ccccc1Cl (stereo not given) | 8 | –
7 | 7.1 | CCO/C(O)=C1\C(COCCN(C)C)=NC(C)=C(C(=O)OC)C1c1cccc2ccccc12 (stereo not given) | 7.7 | –
8 | 7.2 | CCO/C(O)=C1\C(COCCNC)=NC(C)=C(C(=O)OC)C1c1ccccc1C (stereo not given) | 7.2 | –
9 | 6.9 | CCO/C(O)=C1\C(COCCN(C)C)=NC(C)=C(C(=O)OC)C1c1cccs1 (stereo not given) | 6.6 | –
10 | 7.9 | CCO/C(O)=C1\C(COCCN)=NC(C)=C(C(=O)OC)C1c1cccc(Cl)c1 (stereo not given) | 6.6 | –
11 | 7.2 | CCO/C(O)=C1\C(COCCNC)=NC(C)=C(C(=O)OC)C1c1ccccc1OC (stereo not given) | 7.1 | –
12 | 6.1 | CCO/C(O)=C1\C(COCCN(C)C)=NC(C)=C(C(=O)OC)C1c1ccncc1 (stereo not given) | 6 | –
13 | – | COC(=O)C1=C(C)NC(C)=C(C(=O)OCCN(C)Cc2ccccc2)C1c1cccc([N+](=O)[O-])c1 (stereo not given) | – | Plasma half life [5]: 17 h; Vd [6]: 3.5 L/kg
14 | 8.4 | CCO/C(O)=C1\C(COCCCN2CCN(C)CC2)=NC(C)=C(C(=O)OC)C1c1ccccc1Cl (stereo not given) | 8.2 | –
15 | 6.4 | CCO/C(O)=C1\C(COCCN2CCC(N(C)C)CC2)=NC(C)=C(C(=O)OC)C1c1ccccc1Cl (stereo not given) | 7.1 | –
16 | 8.5 | CCO/C(O)=C1\C(COCCNC)=NC(C)=C(C(=O)OC)C1c1ccccc1Cl (stereo not given) | 7.5 | Decrease (Canis familiaris [1]): 78.6%; Decrease (Canis familiaris [2]): 73.8%; Decrease (Canis familiaris [4]): 46.2%
17 | 7.4 | CCO/C(O)=C1\C(COCCN(C)C)=NC(C)=C(C(=O)OC)C1c1ccccc1C(F)(F)F (stereo not given) | 7.6 | –
18 | 6 | CCO/C(O)=C1\C(COCCN)=NC(C)=C(C(=O)OC)C1c1ccc(Cl)cc1 (stereo not given) | 6 | –
19 | 8 | CCO/C(O)=C1\C(COCCN2CCN(C)CC2)=NC(C)=C(C(=O)OC)C1c1ccccc1Cl (stereo not given) | 7.9 | –
20 | 7.9 | CCO/C(O)=C1\C(COCCNC)=NC(C)=C(C(=O)OC)C1c1c(F)cccc1Cl (stereo not given) | 7.6 | –
21 | 7.9 | CCO/C(O)=C1\C(COCCN)=NC(C)=C(C(=O)OC)C1c1cccc(Cl)c1Cl (stereo not given) | 6.6 | –
22 | 8 | CCO/C(O)=C1\C(COCCN2CCN(Cc3ccc(Cl)cc3)CC2)=NC(C)=C(C(=O)OC)C1c1ccccc1Cl (stereo not given) | 7.4 | –
23 | 7.8 | CCO/C(O)=C1\C(COCCN2CCOCC2)=NC(C)=C(C(=O)OC)C1c1ccccc1Cl (stereo not given) | 7.5 | –
24 | 8.5 | CCO/C(O)=C1\C(COCCN)=NC(C)=C(C(=O)OC)C1c1cccc(C(F)(F)F)c1Cl (stereo not given) | 7.3 | Decrease (Canis familiaris [1]): 81.7%; Decrease (Canis familiaris [2]): 75.7%; Decrease (Canis familiaris [4]): 52.6%
25 | 8.1 | CCO/C(O)=C1\C(COCCN(C)C)=NC(C)=C(C(=O)OC)C1c1ccccc1Cl (stereo not given) | 7.5 | Decrease (Canis familiaris [1]): 74.7%; Decrease (Canis familiaris [2]): 68.9%; Decrease (Canis familiaris [4]): 64.8%
26 | 6 | CCO/C(O)=C1\C(COCCN2CCN(CCN(CC)CC)CC2)=NC(C)=C(C(=O)OC)C1c1ccccc1Cl (stereo not given) | 7.1 | –
27 | 6.8 | CCO/C(O)=C1\C(COCCN2CCNCC2)=NC(C)=C(C(=O)OC)C1c1ccccc1Cl (stereo not given) | 7.4 | –
28 | 7.8 | CCO/C(O)=C1\C(COCCN)=NC(C)=C(C(=O)OC)C1c1ccccc1F (stereo not given) | 6.6 | –
29 | 7.4 | CCO/C(O)=C1\C(COCCN(C)Cc2ccccc2)=NC(C)=C(C(=O)OC)C1c1ccccc1Cl (stereo not given) | 7.3 | –
30 | 7.9 | CCO/C(O)=C1\C(COCCN2CCCC2)=NC(C)=C(C(=O)OC)C1c1ccccc1Cl (stereo not given) | 7.7 | –

Row | SMILES | -Log IC50 [3] | -Log IC25 (Cavia porcellus) | also measured
31 | CCOC(=O)C1=C(COCCN)NC(C)=C(C(=O)OC)C1c1ccccc1Cl (stereo in doubt; 17) [AMLODIPINE] | 8.1 | – | Decrease (Canis familiaris [1]): 76.9%; Decrease (Canis familiaris [2]): 69.5%; Decrease (Canis familiaris [4]): 35.4%
32 | CCOC(=O)C1=C(COCCN)NC(C)=C(C(=O)OC)C1c1ccccc1Cl (stereo in doubt; 18) [AMLODIPINE] | 8.7 | – | –
33 | CCOC(=O)C1=C(COCCN)NC(C)=C(C(=O)OC)C1c1ccccc1Cl (stereo in doubt; 19) [AMLODIPINE] | 5.8 | – | –
